# Laboratory results taken from ChEMBL document CHEMBL4428077, “Synthesis and Biological Evaluation of N-((1-(4-(Sulfonyl)piperazin-1-yl)cycloalkyl)methyl)benzamide Inhibitors of Glycine Transporter-1” (J Med Chem, 2016).
# Tests used:
# [1] = Thermodynamic solubility in pH 7.4 PBS by shake flask method; format: physicochemical; conditions: read-out: Therm_solubility
# Outline: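 Thermodynamic shake-flask solubility in PBS, pH 7.4.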
# [2] = biological target: T1, Sodium- and chloride-dependent glycine transporter 1 (Homo sapiens, UniProt P48067); assay: Inhibition of glycine transporter-1B in human JAR cells assessed as reduction in [14C]glycine uptake preincubated for 10 mins followed by [14C]glycine addition measured after 3 hrs by scintillation proximity assay; format: cell-based
# T1 sequence (P48067 whole entry): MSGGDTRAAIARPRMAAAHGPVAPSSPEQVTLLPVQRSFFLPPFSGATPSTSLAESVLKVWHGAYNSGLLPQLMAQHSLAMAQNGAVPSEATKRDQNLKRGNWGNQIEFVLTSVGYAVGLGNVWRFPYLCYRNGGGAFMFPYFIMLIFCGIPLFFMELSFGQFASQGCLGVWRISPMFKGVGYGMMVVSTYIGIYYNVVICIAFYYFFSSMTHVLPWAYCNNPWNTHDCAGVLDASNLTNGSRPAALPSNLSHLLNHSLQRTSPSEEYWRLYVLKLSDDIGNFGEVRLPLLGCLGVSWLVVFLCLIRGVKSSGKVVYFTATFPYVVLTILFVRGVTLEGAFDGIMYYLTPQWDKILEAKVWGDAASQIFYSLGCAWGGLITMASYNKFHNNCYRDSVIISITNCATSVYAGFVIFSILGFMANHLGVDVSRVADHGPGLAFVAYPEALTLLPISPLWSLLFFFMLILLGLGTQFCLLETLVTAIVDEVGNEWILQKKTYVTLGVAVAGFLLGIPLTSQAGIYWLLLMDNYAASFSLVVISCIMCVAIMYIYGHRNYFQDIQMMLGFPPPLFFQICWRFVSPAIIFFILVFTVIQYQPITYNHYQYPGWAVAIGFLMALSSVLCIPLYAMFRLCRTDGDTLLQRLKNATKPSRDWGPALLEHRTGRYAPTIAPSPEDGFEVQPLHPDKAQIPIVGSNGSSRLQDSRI
# Outline: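 Whole-cell SPA in JAR cells, which endogenously express hGlyT-1b. Cells (50,000 per well) were attached overnight in RPMI/10% FBS at 37 °C, 5% CO₂. [¹⁴C]glycine was then added and incubated 3 h at 37 °C. The assay window was set with unlabeled glycine. A reference standard ran on each plate. IC₅₀ values are means of n ≥ 2.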
# [3] = test system: Rattus norvegicus; assay: In vivo inhibition of glycine transporter-1 in Sprague-Dawley rat assessed as CSF glycine level at 3 mg/kg, po measured 2 hrs post dose by LC-MS/MS analysis relative to control; format: functional; set-up: scale not given: the % may be the effect or the level left
# Outline: (§1)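 Drug-naive adult male Sprague-Dawley rats, n = 4-5 per group, given a single oral dose of 0.4, 1.5, 4.7 or 15.7 μmol/kg. Vehicle was 5% Solutol + 10% Captisol in 25 mM PBS, pH 2. At 2 h, rats were killed by CO₂. CSF (50-100 μL) was taken from the cisterna magna, and brain and plasma were also collected. Glycine was measured by LC-MS/MS against a deuterated-glycine internal standard. Results given as % vehicle control (vehicle 30 min post-dose), mean ± SEM. Two-way ANOVA with Tukey test.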
# [4] = test system: Rattus norvegicus; assay: In vivo inhibition of glycine transporter-1 in Sprague-Dawley rat assessed as CSF glycine level at 0.3 mg/kg, po measured 2 hrs post dose by LC-MS/MS analysis relative to control; format: functional; set-up: scale not given: the % may be the effect or the level left; outline: as §1
# [5] = Drug level in Sprague-Dawley rat CSF at 0.3 mg/kg, po measured 2 hrs post dose by LC-MS/MS analysis; format: ADME, organism-based, Cerebrospinal fluid; conditions: read-out: Drug uptake
# Outline: (§2)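 Drug-naive Sprague−Dawley rats (n = 4−5/group) were dosed orally once in 5% Solutol plus 20% Captisol in 25 mM PBS, pH 2, and euthanized 2 h later by CO₂. CSF was drawn from the cisterna magna. Drug was measured in CSF, brain and plasma; data as mean ± SEM.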
# [6] = Drug level in Sprague-Dawley rat brain at 1 mg/kg, po measured 2 hrs post dose by LC-MS/MS analysis; format: ADME, organism-based; conditions: read-out: Drug uptake; outline: as §2
# [7] = test system: Rattus norvegicus; assay: In vivo inhibition of glycine transporter-1 in Sprague-Dawley rat assessed as CSF glycine level at 1 mg/kg, po measured 2 hrs post dose by LC-MS/MS analysis relative to control; format: functional; set-up: scale not given: the % may be the effect or the level left; outline: as §1
# [8] = Drug level in Sprague-Dawley rat plasma at 1 mg/kg, po measured 2 hrs post dose by LC-MS/MS analysis; format: ADME, organism-based; outline: as §2
# [9] = Drug level in Sprague-Dawley rat brain at 3 mg/kg, po measured 2 hrs post dose by LC-MS/MS analysis; format: ADME, organism-based; conditions: read-out: Drug uptake; outline: as §2
# [10] = Drug level in Sprague-Dawley rat plasma at 10 mg/kg, po measured 2 hrs post dose by LC-MS/MS analysis; format: ADME, organism-based; outline: as §2
# [11] = Drug level in Sprague-Dawley rat plasma at 0.3 mg/kg, po measured 2 hrs post dose by LC-MS/MS analysis; format: ADME, organism-based; outline: as §2
# [12] = Drug level in Sprague-Dawley rat CSF at 10 mg/kg, po measured 2 hrs post dose by LC-MS/MS analysis; format: ADME, organism-based, Cerebrospinal fluid; conditions: read-out: Drug uptake; outline: as §2
# [13] = Drug level in Sprague-Dawley rat CSF at 3 mg/kg, po measured 2 hrs post dose by LC-MS/MS analysis; format: ADME, organism-based, Cerebrospinal fluid; conditions: read-out: Drug uptake; outline: as §2
# [14] = Drug level in Sprague-Dawley rat plasma at 3 mg/kg, po measured 2 hrs post dose by LC-MS/MS analysis; format: ADME, organism-based; outline: as §2
# [15] = test system: Rattus norvegicus; assay: In vivo inhibition of glycine transporter-1 in Sprague-Dawley rat assessed as CSF glycine level at 10 mg/kg, po measured 2 hrs post dose by LC-MS/MS analysis relative to control; format: functional; set-up: scale not given: the % may be the effect or the level left; outline: as §1
# [16] = Metabolic stability in rat liver microsomes assessed as parent compound remaining at 3 uM incubated for 15 mins by LC-MS analysis; format: ADME, Microsome; conditions: liver microsomes, read-out: Stability
# Outline: (§3)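 Liver microsomes incubated with compound at 3 μM for 15 min. Parent compound remaining was quantified by LC-MS.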
# [17] = Drug level in Sprague-Dawley rat CSF at 1 mg/kg, po measured 2 hrs post dose by LC-MS/MS analysis; format: ADME, organism-based, Cerebrospinal fluid; conditions: read-out: Drug uptake; outline: as §2
# [18] = Drug level in Sprague-Dawley rat brain at 10 mg/kg, po measured 2 hrs post dose by LC-MS/MS analysis; format: ADME, organism-based; conditions: read-out: Drug uptake; outline: as §2
# [19] = Drug level in Sprague-Dawley rat brain at 0.3 mg/kg, po measured 2 hrs post dose by LC-MS/MS analysis; format: ADME, organism-based; conditions: read-out: Drug uptake; outline: as §2
# [20] = Metabolic stability in human liver microsomes assessed as parent compound remaining at 3 uM incubated for 15 mins by LC-MS analysis; format: ADME, Microsome; outline: as §3
# [21] = Cmax in cynomolgus monkey plasma at 5 mg/kg, po by LC-MS/MS analysis; format: ADME, organism-based, Macaca fascicularis; set-up: dose 5 mg/kg, route oral
# Outline: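 Single-dose PK in female cynomolgus monkeys, n = 3 per group: 1.5 μmol/kg IV in 5% DMSO/10% Solutol in saline, pH 6.5 (2 mL/kg), or 7.8 μmol/kg PO in 5% Solutol in 20% Captisol, 25 mM PBS, pH 2 (5 mL/kg). Plasma parameters reported as mean ± SD.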
solubility thermodynamic [1] [µM],IC50 [2] [nM],concentration at 2 h [5],concentration at 2 h [6] [nM],concentration at 2 h [8] [nM],concentration at 2 h [9] [nM],concentration at 2 h [10] [nM],concentration at 2 h [11] [nM],concentration at 2 h [12] [nM],concentration at 2 h [13] [nM],concentration at 2 h [14] [nM],"remaining at 0.25 h, 3 µM [16] [%]",concentration at 2 h [17] [nM],concentration at 2 h [18] [nM],concentration at 2 h [19] [nM],SMILES,Activity [3] [%],Activity [4] [%],Activity [7] [%],Activity [15] [%],further results
9.9,0.671,2.7 nM,13.1,76.9,39.2,432,18,7.5,4,204,85,3.7,64.9,7.5,Cl.Cn1cc(S(=O)(=O)N2CCN(C3(CNC(=O)c4ccc(C(F)(F)F)cc4Cl)CCC(F)(F)CC3)CC2)nn1,251.8,106.6,166,306.4,"remaining at 0.25 h, 3 µM ([20]; liver microsomes, read-out: Stability): 60%"
22.2,1.06,< 1 ng/mL,3.6,11.4,12.5,318,3.2,1.7,0.5,52.2,76,0.1,32.2,3.2,"CC(NC(=O)c1ccc(C(F)(F)F)cc1Cl)C1(N2CCN(S(=O)(=O)c3cn(C)nn3)CC2)CCC(F)(F)CC1.Cl (single isomer, unassigned; (+))",160.5,100.4,119.3,326.4,"Cmax [21]: 105 ng/mL; Stability ([20]; microsomes, 0.25 h, 3 µM): 74%"
